Data: ChEMBL document CHEMBL5107936, “Anti-amyloidogenic indolizino[3,2-c]quinolines as imaging probes differentiating dense-core, diffuse, and coronal plaques of amyloid-β” (RSC Med Chem, 2021)

Experiments:
[1] = system: HT-22; assay: Cytotoxicity against mouse HT-22 cells assessed as reduction in cell viability incubated for 18 hrs by MTT assay; assay type: toxicity, cell-based; conditions: ht-22, 18 h
[2] = target: Amyloid-beta precursor protein (Homo sapiens) (UniProt P05067); assay: Inhibition of Amyloid beta (1 to 42 ) (unknown origin) aggregation assessed as fibrilization amyloid beta by measuring beta sheets at 1 to 50 uM incubated for 3 days by Thioflavin T based fluorescence assay; conditions: dose 1-50 µM, time 3.0 day
Sequence of Amyloid-beta precursor protein (Homo sapiens) (P05067 whole entry): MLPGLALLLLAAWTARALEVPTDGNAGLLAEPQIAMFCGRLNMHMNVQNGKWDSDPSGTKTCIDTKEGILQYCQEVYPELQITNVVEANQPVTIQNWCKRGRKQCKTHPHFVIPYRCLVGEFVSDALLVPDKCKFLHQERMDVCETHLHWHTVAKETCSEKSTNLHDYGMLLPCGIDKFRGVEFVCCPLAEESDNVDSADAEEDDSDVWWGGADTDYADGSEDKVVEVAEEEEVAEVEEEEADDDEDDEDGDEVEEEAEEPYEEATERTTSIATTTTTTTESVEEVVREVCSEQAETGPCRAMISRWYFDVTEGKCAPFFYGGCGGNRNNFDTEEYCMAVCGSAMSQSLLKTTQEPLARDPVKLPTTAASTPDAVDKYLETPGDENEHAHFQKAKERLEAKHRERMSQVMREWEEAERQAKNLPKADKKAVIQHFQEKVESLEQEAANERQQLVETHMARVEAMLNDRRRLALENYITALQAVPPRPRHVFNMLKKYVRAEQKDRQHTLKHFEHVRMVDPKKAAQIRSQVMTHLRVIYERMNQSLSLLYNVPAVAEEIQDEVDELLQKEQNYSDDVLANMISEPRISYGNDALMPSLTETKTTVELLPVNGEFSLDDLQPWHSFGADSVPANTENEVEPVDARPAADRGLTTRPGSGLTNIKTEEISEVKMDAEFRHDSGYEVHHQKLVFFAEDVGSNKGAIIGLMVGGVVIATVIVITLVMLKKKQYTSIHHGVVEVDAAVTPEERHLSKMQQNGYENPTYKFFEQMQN

[3] = target: Amyloid-beta precursor protein (Homo sapiens) (UniProt P05067); assay: Inhibition of Amyloid beta (1 to 42 ) (unknown origin) disaggregation assessed as reduction in mature fibril at 50 uM preincubated with amyloid beta followed by compound addition and measured after 3 days by Thioflavin T based fluorescence assay; conditions: time 3.0 day
[4] = target: Amyloid-beta precursor protein (Homo sapiens) (UniProt P05067); assay: Inhibition of Amyloid beta (1 to 42 ) (unknown origin) aggregation at 0.5 to 50 uM incubated for 3 days followed by incandescent lamp irradiation by photo-induced cross-linking of unmodified proteins method; conditions: dose 0.5-50 µM, time 3.0 day
Method in brief: (§1)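 Cross-linked Aβ products resolved on gels, imaged by fluorescence scanning and by silver staining. Band area quantified by densitometry and normalized to the 3-day aggregates, set as 100%.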

[5] = target: Amyloid-beta precursor protein (Homo sapiens) (UniProt P05067); assay: Inhibition of Amyloid beta (1 to 42 ) (unknown origin) disaggregation assessed as reduction in aggregation by measuring monomer band intensity at 0.5 to 50 uM incubated for 3 days followed by incandescent lamp irradiation by photo-induced cross-linking of unmodified proteins method; conditions: dose 0.5-50 µM, time 3.0 day; method in brief: as §1

Row | Compound | Activity [1] | also measured
1 | COc1ccc(-c2nc3ccccc3c3c(I)c4ccccn4c23)cc1 | Toxic | 
2 | Brc1ccc2cc3c4ccccc4nc(-c4ccco4)c3n2c1 | Toxic | inhibition [2]: > 30%
3 | COc1ccc(-c2nc3ccccc3c3cc4ccc(-c5cc(OC)cc(OC)c5)cn4c23)cc1 | Toxic | 
4 | Cc1cccn2c1cc1c3ccccc3nc(-c3cc4ccccc4[nH]3)c12 | Toxic | inhibition [2]: > 30%; inhibition [3]: 40%
5 | Cc1cccn2c1cc1c3ccccc3nc(-c3cccc4ccccc34)c12 | Toxic | 
6 | COc1ccc(-c2nc3ccccc3c3cc4ccccn4c23)cc1 | Toxic | 
7 | COc1cc(OC)cc(-c2ccc3cc4c5ccccc5nc(-c5cccc6ccccc56)c4n3c2)c1 | Toxic | inhibition [2]: > 30%
8 | COc1ccc(-c2nc3ccccc3c3cc4ccccn4c23)cc1OC | Toxic | 
9 | COc1cc(OC)cc(-c2nc3ccccc3c3cc4ccccn4c23)c1 | Toxic | 
10 | Cc1ccc(-c2nc3ccccc3c3cc4c(C)cccn4c23)cc1 | Toxic | 
11 | COC(=O)c1c2c3ccccc3nc(-c3ccc[nH]3)c2n2ccccc12 | Toxic | 
12 | CCOC(=O)c1c2c3ccccc3nc(-c3ccc(OC)c(OC)c3)c2n2ccccc12 | Toxic | 
13 | c1ccc2cc(-c3nc4ccccc4c4cc5ccccn5c34)ccc2c1 | Toxic | 
14 | c1ccc2c(-c3nc4ccccc4c4cc5ccccn5c34)cccc2c1 | Toxic | 
15 | COc1cc(OC)cc(-c2nc3ccccc3c3cc4c(C)cccn4c23)c1 | Toxic | 
16 | Cc1cccn2c1cc1c3ccccc3nc(-c3ccco3)c12 | Toxic | 

Row | Compound | Activity [1] | also measured
17 | COc1cccc(-c2nc3ccccc3c3cc4c(C)cccn4c23)c1 | Toxic | 
18 | c1ccc(-c2nc3ccccc3c3cc4ccccn4c23)nc1 | Toxic | 
19 | Cc1ccc2cc3c4ccccc4nc(-c4cccc5ccccc45)c3n2c1 | Toxic | 
20 | Cc1cccn2c1cc1c3ccccc3nc(-c3cccc(F)c3)c12 | Toxic | 
21 | CN(C)c1ccc(-c2nc3ccccc3c3cc4ccccn4c23)cc1 | Toxic | inhibition [2]: > 30%; inhibition [3]: > 60%; inhibition [4]: 20%; inhibition [5]: 10%
22 | c1ccc(-c2nc3ccccc3c3cc4ccccn4c23)cc1 | Toxic | 
23 | COc1ccc(-c2nc3ccccc3c3cc4ccc(Br)cn4c23)cc1OC | Toxic | inhibition [2]: > 30%; inhibition [3]: 40%; inhibition [4]: 20%
24 | Brc1ccc(-c2nc3ccccc3c3cc4ccccn4c23)cc1 | Toxic | 
25 | COc1ccc(-c2nc3ccccc3c3cc4c(C)cccn4c23)cc1OC | Toxic | inhibition [2]: > 30%; inhibition [3]: 40%; inhibition [4]: 20%
26 | COc1cccc(-c2nc3ccccc3c3cc4ccccn4c23)c1 | Toxic | 
27 | Brc1ccc(C2Nc3ccccc3-c3cc4ccccn4c32)cc1 (stereo unspecified) | Toxic | 
28 | c1csc(-c2nc3ccccc3c3cc4ccccn4c23)c1 | Toxic | 
29 | Clc1ccc(-c2nc3ccccc3c3cc4ccccn4c23)cc1 | Toxic | 
30 | Cc1cccn2c1cc1c3ccccc3nc(-c3cc4ccccc4o3)c12 | Toxic | 
31 | COc1ccc(-c2nc3ccccc3c3c(-c4ccc(F)cc4)c4ccccn4c23)cc1 | Toxic | 
32 | Clc1ccc(-c2nc3ccccc3c3cc4ccccn4c23)s1 | Toxic | 
